In test [1] the target is T1, NS3h_1b(con1) HCV helicase (Hepatitis C virus genotype 1b, UniProt Q9WMX2). The test can be described thus: ATP hydrolysis assay. The test is classed as biochemical. Particulars: for ATP hydrolysis in the presence of RNA: 0.1 mg/ml poly(U), 15 nM NS3h; for ATP hydrolysis in the presence of RNA / ATP hydrolysis in the absence of RNA: 2 mM ATP, 37 °C; for ATP hydrolyzed for each 25 bp duplex separated: MBHA conditions, 25 nM NS3h, 1.25 mM metal; for ATP hydrolyzed for each 25 bp duplex separated / rate of ATP hydrolysis: 1 mM ATP; for rate of ATP hydrolysis: in MBHA, 25 nM NS3h_1b(con1), 1.25 mM metal chloride, triplicate; for ATP hydrolysis in the absence of RNA: no nucleic acid, 100 nM NS3h, versus rate without added metal; for ATP hydrolyzed in the time needed to separate a single base pair: steady state unwinding versus ATP hydrolysis, only divalent cation present.

Test [2] concerns the target T1, NS3h_1b(con1) HCV helicase. The test can be described thus: mantADP. Format: binding. Particulars: FRET, metal replacing Mg^2+.
The target in test [3] is T1, NS3h_1b(con1) HCV helicase. The test can be described thus: Molecular beacon based helicase assay. The following applies: for ability of divalent metal to support DNA unwinding: metal replacing Mg^2+; for Vmax, Michaelis-Menten / Km: data at or below 1 mM NTP; for Vmax, substrate inhibition model: global fit to equation (2); for Km: read-out: Km, Michaelis-Menten; for unwinding rate, % of that seen with ATP: 0.5 mM NTP analog, 2 mM MgCl2, initial rates; for DNA unwinding rate, times faster than ATP: 0.5 mM NTP, 2 mM MgCl2, 25 nM NS3h, 22 °C. The test is classed as biochemical.

Test [4] deals with HCV helicase. Particulars: ref Locatelli et al.; cited from earlier work.
The target in test [5] is T1, NS3h_1b(con1) HCV helicase. Nature of the test: Single-turnover MBHA. Particulars: for Afast / kfast / Aslow / kslow: 0.5 mM NTP. The test is classed as biochemical. Put shortly:
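Enzyme (50 nM NS3h) and 10 nM 17 bp Cy5 beacon DNA substrate in 50 mM MOPS pH 6.5 with 4 mM MgCl2 were rapidly mixed 1:1 with 1.0 mM NTP plus 2 μM dT20 trap. Fluorescence gave substrate remaining, corrected against a substrate-free blank and pre-NTP signal. Product (5 nM minus remaining) was fit to a two-phase first-order equation. Three independent reactions were run.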

Test [6] relates to HCV helicase. The following applies: ref Kyono et al.; cited from earlier work.
For the next test, the system named is full-length NS3. Particulars: ref Wardell et al.; cited from earlier work.
[7] abbreviates: 17 base pairs substrate, two-phase fit.

T1 sequence (Q9WMX2 1192-1657): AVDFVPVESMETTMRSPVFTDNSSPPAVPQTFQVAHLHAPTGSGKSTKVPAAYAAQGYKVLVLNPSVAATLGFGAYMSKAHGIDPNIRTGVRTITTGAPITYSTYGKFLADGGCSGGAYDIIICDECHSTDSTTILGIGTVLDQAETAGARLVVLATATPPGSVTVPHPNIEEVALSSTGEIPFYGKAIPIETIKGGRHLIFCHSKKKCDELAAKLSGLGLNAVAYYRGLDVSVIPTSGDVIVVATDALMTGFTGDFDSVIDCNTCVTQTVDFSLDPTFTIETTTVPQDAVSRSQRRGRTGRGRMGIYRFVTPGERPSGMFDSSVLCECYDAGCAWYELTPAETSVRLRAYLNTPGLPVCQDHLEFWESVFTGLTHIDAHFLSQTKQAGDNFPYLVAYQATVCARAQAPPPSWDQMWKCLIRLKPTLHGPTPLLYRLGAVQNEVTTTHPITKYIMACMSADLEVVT

`[Cl-].[Cl-].[Mg+2]` [Mg^2+, MgCl2]: in test [1], the “ATP hydrolysis in the presence of RNA” value was “supported hydrolysis”, the “ATP hydrolyzed for each 25 bp duplex separated” value was “about 1,000 ATP”, the “rate of ATP hydrolysis” value came to 629 ± 5.4 nM/min and the “ATP hydrolysis in the absence of RNA” value was “enhanced hydrolysis”. Also, in test [1], the “ATP hydrolyzed in the time needed to separate a single base pair” value is reported as “about 40 ATP”.
Consider `[Cl][Mn][Cl]` [Mn^2+, MnCl2], for which the “formation of enzyme-metal-NTP complex” value in test [2] is reported as “formed an enzyme-metal-NTP complex”. Besides, the “MBHA substrate unwound, times faster than with Mg^2+” value in test [3] (25 nM NS3h_1b(con1), 1 mM ATP, 1.25 mM MgCl2 or MnCl2) is “about 14 times”. For the same compound, in test [3] (data not shown), the “ability of divalent metal to support DNA unwinding” value (“ability of divalent metal” for short) is recorded as “could fuel unwinding”. For the same compound, in test [1], the “ATP hydrolysis in the presence of RNA” value is on record as “supported hydrolysis”, the “ATP hydrolyzed for each 25 bp duplex separated” value was “about 75 ATP”, the “rate of ATP hydrolysis” value is reported as 605 ± 4 nM/min and the “ATP hydrolysis in the absence of RNA” value is listed as “inhibited the rate of hydrolysis”. In test [1], the “ATP hydrolyzed in the time needed to separate a single base pair” value is recorded as 3 ATP.
On to `Nc1ncnc2c1ncn2[C@@H]1O[C@H](COP(=O)(O)OP(=O)(O)OP(=O)(O)O)[C@@H](O)[C@H]1O` [ATP], for which, in the test with HCV helicase [4], the “unwinding, times better than dATP” value is 100 times. Moreover, in test [3] (0.25 mM free Mg^2+), the “Vmax, Michaelis-Menten” value turned out to be 0.79 nM/min; the “Vmax, substrate inhibition model” value is on record as 10 nM/min; the Michaelis-Menten constant (Km) was 70 µM. Moreover, the Vmax in test [3] (equation (3), ATP and GTP both present) was 1.6 nM/min. Further, the Ki in test [3] (read-out: Ki (ATP), equation (3), ATP and GTP both present) was 0.69 mM. In addition, in test [5] (17 base pairs substrate), the Afast was found to be 3.1 ± 0.02 nM and the kfast came out at 8.4 ± 0.1 min⁻¹. In test [5] (setting [7]), the Aslow is listed as 0.70 ± 0.04 nM and the kslow came to 0.28 ± 0.05 min⁻¹. In test [5] (30 base pairs substrate), this compound yielded an Afast of 1.8 ± 0.03 nM, an Aslow of 1.2 ± 0.03 nM, a kfast of 3.1 ± 0.1 min⁻¹ and a kslow of 0.46 ± 0.03 min⁻¹.
Take `Nc1ncnc2c1ncn2C1OC(COP(=O)([O-])OP(=O)([O-])OP(=O)([O-])[O-])C(O)C1O.[Mn+2]` (stereo not shown) [Mn(ATP)^2−]: the “hydrolysis by the open form, times slower than Mg(ATP)^2−” value in test [1] (enzyme not bound to RNA) is “at least 100 times”.
Take `Nc1ncnc2c1ncn2[C@@H]1O[C@H](COP(=O)(O)OP(=O)(O)OP(=O)(O)O)[C@@H](O)[C@@H]1O` [2′-ara-ATP]: the “unwinding rate, % of that seen with ATP” value in test [3] was “practically the same unwinding rates as ATP”.
Consider `Cc1cn([C@H]2C[C@H](O)[C@@H](COP(=O)(O)OP(=O)(O)OP(=O)(O)O)O2)c(=O)[nH]c1=O` [dTTP], for which the “DNA unwinding rate, times faster than ATP” value (from here on “DNA unwinding rate”) in test [3] was “about 3 fold”. Besides, in test [3] (0.25 mM free Mg^2+), the “Vmax, Michaelis-Menten” value was 5.3 nM/min; the “Vmax, substrate inhibition model” value worked out at 50 nM/min; the Km stood at 300 µM. In test [5] (17 base pairs substrate), this compound registered an Afast of 3.4 ± 0.4 nM and a kfast of 9.1 ± 0.4 min⁻¹. Moreover, in test [5] (setting [7]), the Aslow was determined as 0.48 ± 0.03 nM and the kslow worked out at 0.28 ± 0.06 min⁻¹. In addition, in test [5] (30 base pairs substrate), the Afast is on record as 2.6 ± 0.03 nM, the Aslow is listed as 0.66 ± 0.02 nM, the kfast was 4.8 ± 0.3 min⁻¹ and the kslow came out at 0.50 ± 0.02 min⁻¹.
`[Co+2]` [Co^2+]: the “ability of divalent metal” value in test [3] (data not shown) is listed as “did not support”. Moreover, in test [1], the “ATP hydrolysis in the presence of RNA” value is listed as “supported hydrolysis” and the “ATP hydrolysis in the absence of RNA” value was “inhibited the rate of hydrolysis”.
`Nc1ncnc2c1ncn2[C@H]1C[C@H](O)[C@@H](COP(=O)(O)OP(=O)(O)OP(=O)(O)O)O1` [dATP]: the “use of dATP compared with ATP for unwinding” value with HCV helicase [6] is “used equally well”. For the same compound, the “unwinding relative to that observed with ATP” value in the test with full-length NS3 is given as 60%.
Regarding `[Cl-].[Cl-].[Zn+2]` [Zn^2+, ZnCl2], the “formation of enzyme-metal-NTP complex” value in test [2] is on record as “formed an enzyme-metal-NTP complex”. For the same compound, the “ability of divalent metal” value in test [3] (data not shown) is recorded as “did not support”. Moreover, in test [1], the “ATP hydrolysis in the presence of RNA” value was “supported hydrolysis” and the “ATP hydrolysis in the absence of RNA” value is “inhibited the rate of hydrolysis”.
Regarding `Nc1ncnc2c1ncn2[C@@H]1O[C@H](COP(=O)(O)OP(=O)(O)OP(=O)(O)O)C[C@H]1O` [3′-dATP], in test [3], the “DNA unwinding rate” value came out at 3 fold.
With `[Ca+2]` [Ca^2+], the “ability of divalent metal” value in test [3] (data not shown) was “did not support”. For the same compound, the “ATP hydrolysis in the absence of RNA” value in test [1] is on record as “inhibited the rate of hydrolysis”.
As for `CO[C@@H]1[C@H](O)[C@@H](COP(=O)(O)OP(=O)(O)OP(=O)(O)O)O[C@H]1n1cnc2c(N)ncnc21` [2′-O-methyl-ATP], the “unwinding rate, % of that seen with ATP” value in test [3] was determined as 34%.
Still for that read-out and setting: the value for `Nc1ncnc2c1ncn2[C@@H]1O[C@H](COP(=O)(O)OP(=O)(O)OP(=O)(O)O)[C@@H](O)[C@H]1F` [2′-F-ATP] was 145%.
Take `Nc1ncnc2c1ncn2[C@@H]1O[C@H](COP(=O)([O-])OP(=O)([O-])OP(=O)(O)O)[C@@H](O)[C@H]1O.[Mg+2]` [Mg(ATP)^2−]: the “maximal steady state unwinding rate” value in test [3] (25 nM NS3h) is 0.8 nM/min. Further, the “Vmax for unwinding, times faster than Mg(GTP)^2−” value in test [3] (Michaelis-Menten fit, data up to 1 mM Mg(NTP)^2−, 0.25 mM free Mg^2+) turned out to be 15 times. For the same compound, the kcat of unwinding in test [3] (calculated from maximal steady state rate at 25 nM NS3h, assumes monomer) is 0.000533 s⁻¹.
`O=c1[nH]c(=O)c2ncn([C@@H]3O[C@H](COP(=O)(O)OP(=O)(O)OP(=O)(O)O)[C@@H](O)[C@H]3O)c2[nH]1` [XTP, Xanthosine triphosphate]: the “unwinding rate, % of that seen with ATP” value in test [3] amounted to 7%.
On to `Nc1ncnc2c1ncn2[C@H]1CC[C@@H](CO[P@@](=O)(O)O[P@](=O)(O)OP(=O)(O)O)O1` [2′,3′-ddATP], for which the “DNA unwinding rate” value in test [3] stood at 2.7 fold.
Take `[Cl-].[Na+]` [NaCl]: the IC50 in test [3] (read-out: IC50, inhibition of NS3h catalyzed DNA unwinding, MBHA, data not shown) worked out at 15 mM.
On to `[N-]=[N+]=NC1C(O)C(COP(=O)(O)OP(=O)(O)OP(=O)(O)O)OC1n1cnc2c(N)ncnc21` (stereo not shown) [2′-azido-ATP], for which, in test [3], the “unwinding rate, % of that seen with ATP” value came to 61%.
With `Nc1nc2c(ncn2[C@@H]2O[C@H](COP(=O)(O)OP(=O)(O)OP(=O)(O)O)[C@@H](O)[C@H]2O)c(=O)[nH]1` [GTP], in test [3] (0.25 mM free Mg^2+), the “Vmax, Michaelis-Menten” value came to 0.05 nM/min; the “Vmax, substrate inhibition model” value came out at 0.41 nM/min; the Km was found to be 410 µM. The “Kii (GTP)” value in test [3] (equation (3), GTP as non-competitive inhibitor of ATP fueled unwinding) stood at 0.65 mM. In addition, the “reaction amplitude, times less than in ATP fueled reactions” value in test [5] (17 base pair substrate) turned out to be 7 times. In test [5] (17 base pairs substrate), this compound yielded an Afast of 0.42 ± 0.03 nM and a kfast of 8.3 ± 1.9 min⁻¹. In test [5] (30 base pairs substrate), this compound returned an Afast of 0.58 ± 0.08 nM, an Aslow of 0.11 ± 0.05 nM, a kfast of 0.61 ± 0.06 min⁻¹ and a kslow of 0.62 ± 0.08 min⁻¹.

By Vmax is commonly meant the top rate of the reaction or transport when substrate is in excess. As a reminder, the Ki is a measure of affinity in units of concentration, obtained from inhibition or displacement. A word on the Km: it is the concentration of substrate that gives half-maximal velocity. What is called IC50 is the concentration at which inhibition is half-maximal.

The values are drawn from article PMC2692962 (Journal of molecular biology, 2009).
